Published values from different studies.
Oprk1: Kappa-type opioid receptor (Oprk1, Mus musculus, UniProt P33534)
SLC6A2: Sodium-dependent noradrenaline transporter (SLC6A2, Homo sapiens, UniProt P23975)
CES2: Cocaine esterase (CES2, Homo sapiens, UniProt O00748)
FPR1: fMet-Leu-Phe receptor (FPR1, Homo sapiens, UniProt P21462)

| SMILES | target | assay | conditions | quantity | result |
| --- | --- | --- | --- | --- | --- |
| CC(C)[C@@H](CN1CCc2ccccc2C1)NC(=O)c1ccc(F)cc1 | Oprk1 | ligand displacement, radioligand |  | Ki | 36200 nM |
| OC[C@@]12C[C@@H]1[C@@H](n1cnc3c(N[C@@H](C4CCC4)C4CC4)nc(C#Cc4ccc(Cl)s4)nc31)[C@H](O)[C@@H]2O | SLC6A2 | ligand displacement, radioligand |  | Ki | 1800 nM |
| COc1cc2c(cc1OC)C(=O)/C(=C/c1ccc(C)cc1Cl)C2 | CES2 | enzyme activity, inhibitor, fluorescence | with preincubation | IC50 | > 100000 nM |
| CC(=O)N[C@@H](C)c1cc(Cl)ccc1C1CCN(C(=O)[C@@H]2CN(C(C)(C)C)C[C@H]2c2ccc(F)cc2F)CC1 | Melanocortin receptor 4 (MC4R, Homo sapiens, UniProt P32245) | cAMP, agonist |  | EC50 | 7.8 nM |
| CCc1ccccc1/C=C1\Cc2cc(OC)c(OC)cc2C1=O | CES2 | enzyme activity, inhibitor, fluorescence | with preincubation | IC50 | 1480 nM |
| CNc1nc(C#Cc2ccc(Cl)s2)nc2c1ncn2[C@H]1[C@H](O)[C@H](O)[C@]2(C(=O)OC)C[C@H]12 | SLC6A2 | ligand displacement, radioligand |  | EC50 | 750 nM |
| COc1cc2c(cc1OC)C(=O)/C(=C/C1CCCCC1)C2 | CES2 | enzyme activity, inhibitor, fluorescence | with preincubation | IC50 | 2420 nM |
| N#Cc1ccc(C[C@H](Nc2nnc(-c3cccc(F)c3)o2)C(=O)N2CCc3ccccc32)cc1 | FPR1 | calcium signal, agonist |  | EC50 | 30200 nM |
| CCOC(=O)[C@@]12C[C@@H]1[C@@H](n1cnc3c(NCc4cccc(Cl)c4)nc(C#Cc4ccc(Cl)s4)nc31)[C@H](O)[C@@H]2O | SLC6A2 | ligand displacement, radioligand |  | Ki | 1200 nM |
| CCCCC[C@H](O)/C=C/[C@H]1C(=O)C[C@H](O)[C@@H]1C/C=C\CCCC(=O)O | Prostaglandin D2 receptor (PTGDR, Homo sapiens, UniProt Q13258) | G protein activation, agonist, BRET |  | EC50 | 6.46 nM |
| CC(C)[C@@H](CN1CCc2ccccc2C1)NC(=O)c1cccc(-c2cccc(C#N)c2)c1 | Oprk1 | ligand displacement, radioligand |  | Ki | 2140 nM |
| N#Cc1ccc(C[C@@H](Nc2c(Nc3ccc(Br)cc3)c(=O)c2=O)C(=O)N2CCc3ccccc32)cc1 | FPR1 | calcium signal, agonist |  | EC50 | 32800 nM |
| CCOC(=O)[C@@]12C[C@@H]1[C@@H](n1cnc3c(NC4CC4)nc(C#Cc4ccc(Cl)s4)nc31)[C@H](O)[C@@H]2O | SLC6A2 | ligand displacement, radioligand |  | Ki | 3700 nM |
| COc1cc2c(cc1OC)C(=O)/C(=C/C1CCCC1)C2 | CES2 | enzyme activity, inhibitor, fluorescence | with preincubation | IC50 | 6310 nM |
| CN1C(=O)C(c2c(-c3ccc(Cl)cc3)[nH]c3c2c(=O)[nH]c(=O)n3C)c2ccccc21 (stereo not shown) | WD repeat-containing protein 91 (Homo sapiens, UniProt A4D1P6) | binding, SPR |  | Kd | 2000 nM |
| CC(C)Oc1ccc2c(=O)c(-c3ccccc3)coc2c1 | CES2 | enzyme activity, inhibitor, fluorescence | with preincubation | IC50 | > 100000 nM |
| O=C(CCNC(=O)CNC(=O)CC(c1ccccc1)(c1ccccc1)c1ccccc1)NC[C@H]1CCCN(Cc2ccc(F)cc2)C1 | Muscarinic acetylcholine receptor M5 (CHRM5, Homo sapiens, UniProt P08912) | ligand displacement, radioligand | cell membranes | IC50 | 19400 nM |
| N#CC[C@@]12C[C@@H]1[C@@H](n1cnc3c(NCc4cccc(Cl)c4)nc(C#Cc4ccc(Cl)s4)nc31)[C@H](O)[C@@H]2O | SLC6A2 | ligand displacement, radioligand |  | Ki | 4100 nM |
| COc1ccc(/C=C2\Cc3cc(OC)c(OC)cc3C2=O)cc1OC | CES2 | enzyme activity, inhibitor, fluorescence | with preincubation | IC50 | > 100000 nM |
